A selection: hits, their analogues and other compounds. The true share with any hit is near 1.7%.
Vif imaging = inhibitors of HIV Vif; HEK293T cells, Vif self-association by quenched fluorescence, imaging, 24 h; inhibition, % at 7.49 µM; 0.35% of 340,000 active; AID 602346; in the data active = inhibition above about 50%, passing the limit was not always enough; inconclusive = no clear call, values can overlap the other calls; inactive = below about 31%
SR-BI HDL uptake = inhibitors of mouse SR-BI mediated HDL lipid uptake; AID 488896; Q61009; inhibition, % at 12.5 µM; ldlA[mSR-BI] CHO cells, DiI-HDL uptake fluorescence, 3 h; 0.96% of 320,000 active;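 active = mean replicate inhibition of at least 70% and a set share of replicates each scoring 70 or more; inconclusive = meets just one of the two criteria; inactive = fails both criteria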;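 note: 0% = median of neutral control wells and 100% = median of positive control wells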
SR-BI DiI-HDL act = enhances SR-BI lipid uptake from DiI-HDL. CHO ldlA[mSR-BI] cells, DiI-HDL uptake fluorescence, 3 h; 100 = double the neutral-control signal. activation, % at 12.5 µM. 0.096% of 320,000 active. AID 504775;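 active = mean replicate activation of at least 60% and every replicate at or above 60%; inconclusive = mean or all-replicate condition met, but not both; inactive = mean below 60% and not all replicates reaching 60%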;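 note: 0% = median plate neutral-control signal and 100% = twice that signal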
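System: LDL receptor-deficient CHO ldlA cells overexpressing murine SR-BI | Timing: 3 h uptake period with compound, 37 °C | Medium: HEPES-buffered (25 mM, pH 7.4) F12 plus 0.5% BSA | Dosing: Single-point compound dose | Signal: Bottom-read fluorescence, 550/595 nm | Read-out: Retained DiI signal reflecting DiI-HDL uptake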
V-ATPase pH = alters yeast V-ATPase proton transport | S. cerevisiae, pHLuorin cytosolic pH fluorescence | response, % at 10 µM | 0.37% of 350,000 active | AID 504577; in the data active = response mostly above about 7.3%, no sharp cut-off; inactive = mostly below about 5.4%; note: actives read high
NTR1 ag = activates human neurotensin receptor 1 | activation, % at 20 µM | NTR1-U2OS beta-arrestin-GFP spot imaging, agonist mode | P30989 | 0.17% of 330,000 active | AID 493036;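 active = activation at or above 40% of the spot to cytoplasm intensity ratio, with at least 20 cells analyzed; inconclusive = wells under 20 cells, flagged as cytotoxic or low count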;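 note: 0% = DMSO without peptide and 100% = 100 nM NTR1 peptide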
Target sequence (P30989 whole entry, looked up): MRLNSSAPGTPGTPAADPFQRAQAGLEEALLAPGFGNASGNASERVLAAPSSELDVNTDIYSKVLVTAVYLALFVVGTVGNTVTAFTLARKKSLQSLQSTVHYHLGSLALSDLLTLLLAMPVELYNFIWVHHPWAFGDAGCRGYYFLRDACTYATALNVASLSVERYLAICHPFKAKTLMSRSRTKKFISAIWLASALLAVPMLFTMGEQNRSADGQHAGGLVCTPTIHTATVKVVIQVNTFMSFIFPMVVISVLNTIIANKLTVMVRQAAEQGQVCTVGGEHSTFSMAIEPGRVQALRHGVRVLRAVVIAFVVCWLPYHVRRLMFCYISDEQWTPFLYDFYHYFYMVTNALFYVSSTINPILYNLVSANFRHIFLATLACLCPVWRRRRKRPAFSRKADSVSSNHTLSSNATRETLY
CaV13 FRET inh = Primary screen for inhibitors of IQ motif and Ca2+-dependent inactivation inhibitor domain binding in CACNA1D, Förster resonance energy transfer in living cells, …; 0.098% of 340,000 active; HEK cells, CFP/YFP FRET ICDI-IQ, plate reader, 10 min; percent FRET-ratio fall versus neutral wells; AID 743397; inhibition, % at 12.3 µM;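 active = mean replicate inhibition of at least 30% and at least 1% of replicates passing that level; inconclusive = only one of the two criteria is met; inactive = neither criterion is met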;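 note: 0% = median of the neutral control wells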
Starred values were filed as active, the others as inactive.

Results for CCN=C1NC(CCc2ccccc2)C(C(=O)OC)=C(C)N1Cc1ccccc1C(F)(F)F (stereo not given) ?
CaV13 FRET inh: -4

What do the screens show for `O=C(O)c1ccc(N/N=C/c2ccc(-c3ccccc3Cl)o2)cc1`?
Vif imaging: -1; SR-BI HDL uptake: -5; SR-BI DiI-HDL act: 5; V-ATPase pH: -2; NTR1 ag: 1; CaV13 FRET inh: active

What do the screens show for `Cc1ccc(-c2csc3ncnc(SCC(=O)Nc4nnc(C)s4)c23)cc1`?
Vif imaging: -1; SR-BI HDL uptake: -18; SR-BI DiI-HDL act: 18; V-ATPase pH: 0; NTR1 ag: 4; CaV13 FRET inh: -6

What do the screens show for `O=C(c1ccccc1)N1CCN(c2ccc(NCc3ccc4c(c3)OCO4)cc2)CC1`?
Vif imaging: 11; SR-BI HDL uptake: 9; SR-BI DiI-HDL act: -9; V-ATPase pH: 9; NTR1 ag: 7; CaV13 FRET inh: 56*

What do the screens show for `COc1ccccc1C(=O)COC(=O)c1ccccc1O`?
Vif imaging: -5; SR-BI HDL uptake: -20; SR-BI DiI-HDL act: 20; V-ATPase pH: -3; NTR1 ag: 2; CaV13 FRET inh: -5

Results for COc1ccccc1NC(=O)c1ccccc1Nc1ccccc1 ?
Vif imaging: 3; SR-BI HDL uptake: 38; SR-BI DiI-HDL act: -38; V-ATPase pH: 0; NTR1 ag: 5; CaV13 FRET inh: -20

How did COCCn1c(SCC(=O)N2CCOCC2)nnc1-c1ccncc1 do in these assays?
Vif imaging: 3; SR-BI HDL uptake: -4; SR-BI DiI-HDL act: 4; V-ATPase pH: -5; NTR1 ag: 0; CaV13 FRET inh: -3

What do the screens show for `CC(=O)c1ccc(N=C2NC(=O)C(CO)(CO)S2)cc1`?
Vif imaging: inconclusive; SR-BI HDL uptake: -12; SR-BI DiI-HDL act: 12; V-ATPase pH: -9; NTR1 ag: 0; CaV13 FRET inh: -4

What do the screens show for `NC(=S)N/N=C1/CCSc2ccc3ccccc3c21`?
Vif imaging: 5; SR-BI HDL uptake: 79*; SR-BI DiI-HDL act: -79; V-ATPase pH: 2; NTR1 ag: 4; CaV13 FRET inh: -5

What do the screens show for `Cc1cc(=O)[nH]c(N/N=C/c2ccccc2Cl)n1`?
Vif imaging: -8; SR-BI HDL uptake: 0; SR-BI DiI-HDL act: 0; V-ATPase pH: 1; NTR1 ag: 0; CaV13 FRET inh: -5

How did N#C/C(=C\c1ccc(N2CCCCC2)o1)C(=O)Nc1cccc(Br)c1 do in these assays?
Vif imaging: 2; SR-BI HDL uptake: 99*; SR-BI DiI-HDL act: -99; V-ATPase pH: -3; NTR1 ag: -4; CaV13 FRET inh: -6

How did CCn1c(C(=O)OC)cc2c1ccn2-c1ccc(F)cc1 do in these assays?
SR-BI HDL uptake: 78*; SR-BI DiI-HDL act: -78; V-ATPase pH: -7; NTR1 ag: -6; CaV13 FRET inh: -6

What do the screens show for `CCC(=O)N1C(C(=O)NCc2ccc(OC)cc2)CSC1c1ccc(OC)cc1` (stereo not given)?
Vif imaging: -7; SR-BI HDL uptake: 6; SR-BI DiI-HDL act: -6; V-ATPase pH: 2; NTR1 ag: 0; CaV13 FRET inh: 45*

How did Oc1cc(OCc2ccccc2)ccc1-c1[nH]ncc1-c1ccccc1 do in these assays?
Vif imaging: -1; SR-BI HDL uptake: 31; SR-BI DiI-HDL act: -31; V-ATPase pH: -3; NTR1 ag: 36; CaV13 FRET inh: -6

How did COc1cccc(CNC(=O)COc2cc3c(c4oc(=O)cc(C)c24)CCC(C)(C)O3)c1 do in these assays?
Vif imaging: -1; SR-BI HDL uptake: 77*; SR-BI DiI-HDL act: -77; V-ATPase pH: 2; NTR1 ag: 6

What do the screens show for `CC(C)(C)NC(=O)CSc1nc(O)cc(=O)n1-c1ccccc1`?
Vif imaging: 94*; SR-BI HDL uptake: -13; SR-BI DiI-HDL act: 13; V-ATPase pH: 1; NTR1 ag: 0; CaV13 FRET inh: -9

What do the screens show for `COC(=O)C1=C(C)N(C)C(=NCc2cc(OC)c(OC)c(OC)c2)NC1c1cccc(C(F)(F)F)c1` (stereo not given)?
CaV13 FRET inh: -4

What do the screens show for `C#CCOCCOCCOCCNc1nc(N2CCN(C(=O)CCCCCCCCCCNC(=O)[C@H](CCCCN)n3cc(CCO)nn3)CC2)nc(N2CCN(C(=O)CCCCCCCCCCNC(=O)[C@H](CCCN=C(N)N)n3cc(C[C@@H](C)CC)nn3)CC2)n1`?
Vif imaging: 72*; SR-BI HDL uptake: 58; SR-BI DiI-HDL act: -58; V-ATPase pH: -3; NTR1 ag: 1

How did COC(CSc1nc(N)c2c3c(sc2n1)CN(C)CC3)OC do in these assays?
Vif imaging: 12; SR-BI HDL uptake: -5; SR-BI DiI-HDL act: 5; V-ATPase pH: -1; NTR1 ag: -1; CaV13 FRET inh: -2

How did COc1cc(OC)cc(-c2oc3cccnc3c2C#CCCO)c1 do in these assays?
Vif imaging: -3; SR-BI HDL uptake: 29; SR-BI DiI-HDL act: -29; V-ATPase pH: -6; NTR1 ag: 8; CaV13 FRET inh: -4

What do the screens show for `Cc1cccc(NC(=O)Nc2ccc(Oc3c(F)c(F)c(F)c(F)c3F)cc2)c1`?
Vif imaging: -2; SR-BI HDL uptake: -19; SR-BI DiI-HDL act: 19; V-ATPase pH: 3; NTR1 ag: -1; CaV13 FRET inh: -7

How did COc1ccc(NC(=O)c2cc3c(s2)CCC3)cc1S(=O)(=O)N1CCOCC1 do in these assays?
Vif imaging: -21; SR-BI HDL uptake: 70*; SR-BI DiI-HDL act: -70; V-ATPase pH: -3; NTR1 ag: -1; CaV13 FRET inh: -4

What do the screens show for `NC(=S)NNc1ccnc2cc(Cl)ccc12`?
Vif imaging: 2; SR-BI HDL uptake: 90*; SR-BI DiI-HDL act: -90; V-ATPase pH: 2; NTR1 ag: -1; CaV13 FRET inh: -2

How did Cc1ccc(C)c(N2CCN(C(=S)Nc3ccc4nc(N5CCOCC5)cc(C)c4c3)CC2)c1 do in these assays?
Vif imaging: 2; SR-BI HDL uptake: 87*; SR-BI DiI-HDL act: -87; V-ATPase pH: -1; NTR1 ag: 2; CaV13 FRET inh: -6

How did Cc1cc(C(N)=O)nn1-c1c(Cl)cc(Cl)cc1Cl do in these assays?
Vif imaging: 13; SR-BI HDL uptake: 13; SR-BI DiI-HDL act: -13; V-ATPase pH: -4; NTR1 ag: 4; CaV13 FRET inh: 1

How did COc1ccc(CCNC(=O)[C@@H](NC(N)=O)C(C)C)cc1 do in these assays?
Vif imaging: 51*; SR-BI HDL uptake: -4; SR-BI DiI-HDL act: 4; V-ATPase pH: 1; NTR1 ag: 1; CaV13 FRET inh: 4

What do the screens show for `O=C(COC(=O)C1Cc2ccccc2CN1C(=O)c1ccccc1Cl)Nc1ccc(N2CCOCC2)cc1` (stereo not given)?
Vif imaging: 1; SR-BI HDL uptake: 76*; SR-BI DiI-HDL act: -76; V-ATPase pH: 0; NTR1 ag: -1; CaV13 FRET inh: -8
